Results: ChEMBL document CHEMBL1926528, “Formulating a new basis for the treatment against botulinum neurotoxin intoxication: 3,4-Diaminopyridine prodrug design and characterization” (Bioorg Med Chem, 2011)

Key:
[1] = Half life in iv dosed mouse; assay type: ADME, organism-based; conditions: in vivo
Acetylcholinesterase [2] = molecular target: T1, Acetylcholinesterase (Electrophorus electricus, UniProt O42275); test: Inhibition of Electrophorus electricus Type V-S acetylcholinesterase using […] as substrate by spectrophotometric Ellman's assay
T1 sequence (O42275 whole entry): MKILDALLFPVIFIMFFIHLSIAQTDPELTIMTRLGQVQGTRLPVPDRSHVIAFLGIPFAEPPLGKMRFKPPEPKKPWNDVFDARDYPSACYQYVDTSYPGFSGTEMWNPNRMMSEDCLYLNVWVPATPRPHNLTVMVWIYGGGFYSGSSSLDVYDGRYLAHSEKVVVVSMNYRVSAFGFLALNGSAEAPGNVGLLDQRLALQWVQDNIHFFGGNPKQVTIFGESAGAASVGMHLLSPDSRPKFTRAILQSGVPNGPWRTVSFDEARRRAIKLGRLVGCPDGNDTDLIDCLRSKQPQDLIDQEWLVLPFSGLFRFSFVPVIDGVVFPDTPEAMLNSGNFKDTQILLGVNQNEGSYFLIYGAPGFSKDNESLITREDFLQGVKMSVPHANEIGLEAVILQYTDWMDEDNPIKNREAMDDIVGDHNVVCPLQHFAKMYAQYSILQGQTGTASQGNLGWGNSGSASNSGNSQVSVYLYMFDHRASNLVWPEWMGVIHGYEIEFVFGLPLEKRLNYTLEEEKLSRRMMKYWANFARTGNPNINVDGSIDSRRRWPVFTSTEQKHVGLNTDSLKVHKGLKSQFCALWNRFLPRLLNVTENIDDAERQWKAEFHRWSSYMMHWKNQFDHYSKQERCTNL
How it was run: (§1)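 Ellman method at 37°C in 100 mM sodium phosphate pH 8.0 with 360 µM DTNB. Substrate was 100 µM acetylthiocholine iodide for eel AChE or butyrylthiocholine iodide for equine BChE, each reconstituted in 1% gelatin buffer. Prodrug ranged 500 µM to 2 µM. Reaction started with 0.5 U enzyme; linear rates read at 412 nm. IC50 and Ki came from non-linear regression, with Ki from varied inhibitor and substrate concentrations.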

Butyrylcholinesterase [3] = molecular target: T2, Butyrylcholinesterase (Equus caballus, UniProt Q9N1N9); test: Inhibition of equine serum BChE using butyrylthiocholine iodide as a substrate by spectrophotometric Ellman's assay; how it was run: as §1
T2 sequence (Q9N1N9 whole entry): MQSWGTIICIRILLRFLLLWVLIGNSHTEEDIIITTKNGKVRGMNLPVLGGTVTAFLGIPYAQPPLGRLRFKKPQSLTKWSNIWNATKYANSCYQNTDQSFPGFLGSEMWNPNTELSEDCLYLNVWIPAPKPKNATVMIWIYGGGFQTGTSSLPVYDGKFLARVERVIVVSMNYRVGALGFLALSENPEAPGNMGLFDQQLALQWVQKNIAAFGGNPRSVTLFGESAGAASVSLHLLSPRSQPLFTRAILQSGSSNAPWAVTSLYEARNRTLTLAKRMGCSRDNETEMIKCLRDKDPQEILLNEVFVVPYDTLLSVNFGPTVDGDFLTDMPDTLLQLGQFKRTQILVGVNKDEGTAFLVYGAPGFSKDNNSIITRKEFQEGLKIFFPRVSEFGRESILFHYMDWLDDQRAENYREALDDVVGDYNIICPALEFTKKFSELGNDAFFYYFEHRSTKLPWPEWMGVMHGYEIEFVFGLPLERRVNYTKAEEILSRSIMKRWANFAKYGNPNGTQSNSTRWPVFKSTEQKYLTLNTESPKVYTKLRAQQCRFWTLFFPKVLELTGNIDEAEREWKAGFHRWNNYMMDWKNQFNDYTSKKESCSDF

Acetylcholinesterase [4] = molecular target: T1, Acetylcholinesterase; test: Prodrug activation assessed as Electrophorus electricus Type V-S acetylcholinesterase mediated 3,4-diaminopyridine release measured 3 hrs post enzymatic hydrolysis by reverse phase HPLC
How it was run: (§2)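 Prodrug at 500 µM was incubated with 1.0 U eel AChE or equine BChE in 100 mM sodium phosphate pH 8.0 for 3 h at 37°C. Reaction was quenched with glacial acetic acid. Released 3,4-DAP was measured by C18 reverse-phase HPLC (TFA water/acetonitrile gradient, 254 and 320 nm) and quantified from peak area against authentic standards.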

Butyrylcholinesterase [5] = molecular target: T2, Butyrylcholinesterase; test: Prodrug activation assessed as equine serum BChE-mediated 3,4-diaminopyridine release measured 3 hrs post enzymatic hydrolysis by reverse phase HPLC; conditions: horse; how it was run: as §2
Serum = test: Half life mouse serum by reverse phase HPLC; assay type: ADME, cell-free
How it was run: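 15 µl of 10 mM prodrug stock went into 85 µL mouse serum from clotted blood, pre-warmed to 37°C. Samples were taken at 0–120 min and extracted with cold acetonitrile; proteins were removed by centrifugation. Breakdown product 3,4-DAP was followed by reverse-phase HPLC. Half-life was calculated from 1-hour endpoint samples.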

Compound `Nc1cncc(N)c1N` has a half-life [1] of 18.6 min.
Compound `COC(=O)Nc1cnccc1N` has an IC50 (Acetylcholinesterase [2]) of over 500 µM, an IC50 (Butyrylcholinesterase [3]) of over 500 µM and a Drug metabolism (Acetylcholinesterase [4]) of 0 µM. For the same compound, the Drug metabolism (Butyrylcholinesterase [5]) was 0 µM.
In the case of `COC(=O)Nc1ccncc1NC(=O)OC`, the IC50 (Acetylcholinesterase [2]) is reported as 36.3 µM, the Ki (Acetylcholinesterase [2]) is reported as over 500 µM and the IC50 (Butyrylcholinesterase [3]) is reported as 417 µM. The Ki (Butyrylcholinesterase [3]) was over 500 µM, the Drug metabolism (Acetylcholinesterase [4]) was 0 µM and the Drug metabolism (Butyrylcholinesterase [5]) was 0 µM.
With `CC(=O)Nc1ccncc1N` the IC50 (Acetylcholinesterase [2]) was 61.3 µM, the Ki (Acetylcholinesterase [2]) was 32.5 µM and the IC50 (Butyrylcholinesterase [3]) was over 500 µM. For the same compound, the Ki (Butyrylcholinesterase [3]) was 173 µM, the Drug metabolism (Acetylcholinesterase [4]) was 0 µM and the Drug metabolism (Butyrylcholinesterase [5]) was 0 µM.
`COC(=O)Nc1ccncc1N` gave an IC50 (Acetylcholinesterase [2]) of 45.6 µM, an IC50 (Butyrylcholinesterase [3]) of 491 µM and a Drug metabolism (Acetylcholinesterase [4]) of 0 µM. The Drug metabolism (Butyrylcholinesterase [5]) was 0 µM.
With `Nc1cnccc1NC(=O)c1ccccc1` the IC50 (Acetylcholinesterase [2]) was over 500 µM, the IC50 (Butyrylcholinesterase [3]) was over 500 µM and the Drug metabolism (Acetylcholinesterase [4]) was 0 µM. It also gave a Drug metabolism (Butyrylcholinesterase [5]) of 0 µM.
With `CC(C)CC(=O)Oc1ccc(COC(=O)Nc2ccncc2N)cc1` the IC50 (Acetylcholinesterase [2]) was 11.9 µM, the Ki (Acetylcholinesterase [2]) was 55.4 µM and the IC50 (Butyrylcholinesterase [3]) was 87.7 µM. For the same compound, the Ki (Butyrylcholinesterase [3]) was 38.4 µM, the Drug metabolism (Acetylcholinesterase [4]) was 12 µM and the Drug metabolism (Butyrylcholinesterase [5]) was 83 µM.
For `CC(=O)Nc1ccncc1NC(C)=O`, the IC50 (Acetylcholinesterase [2]) was 34.2 µM, the IC50 (Butyrylcholinesterase [3]) was 404 µM and the Drug metabolism (Acetylcholinesterase [4]) was 0 µM. The Drug metabolism (Butyrylcholinesterase [5]) was 0 µM.
`CC(=O)Oc1ccc(COC(=O)Nc2ccncc2N)cc1` showed an IC50 (Acetylcholinesterase [2]) of 49.4 µM, a Ki (Acetylcholinesterase [2]) of 10.9 µM and an IC50 (Butyrylcholinesterase [3]) of 10.6 µM. For the same compound, the Ki (Butyrylcholinesterase [3]) was 1.6 µM, the Drug metabolism (Acetylcholinesterase [4]) was 0 µM and the Drug metabolism (Butyrylcholinesterase [5]) was 0 µM.
Work on `Nc1cnccc1NC(=O)OCc1ccc(OC(=O)C2CCCC2)cc1` yielded an IC50 (Acetylcholinesterase [2]) of 11.6 µM, a Ki (Acetylcholinesterase [2]) of 6.8 µM and an IC50 (Butyrylcholinesterase [3]) of 77.5 µM. It also gave a Ki (Butyrylcholinesterase [3]) of 37.2 µM, a Drug metabolism (Acetylcholinesterase [4]) of 34 µM and a Drug metabolism (Butyrylcholinesterase [5]) of 79 µM.
With `CC(C)C(=O)OCCOC(=O)Nc1ccncc1N` the IC50 (Acetylcholinesterase [2]) was 25.9 µM, the Ki (Acetylcholinesterase [2]) was over 500 µM and the IC50 (Butyrylcholinesterase [3]) was 61.9 µM. The Ki (Butyrylcholinesterase [3]) was over 500 µM, the Drug metabolism (Acetylcholinesterase [4]) was 0 µM and the Drug metabolism (Butyrylcholinesterase [5]) was 4 µM.
Work on `Nc1cnccc1NC(=O)OCc1ccc(OC(=O)Cc2ccccc2)cc1` yielded an IC50 (Acetylcholinesterase [2]) of 136 µM, an IC50 (Butyrylcholinesterase [3]) of 32.2 µM and a Ki (Butyrylcholinesterase [3]) of 30.7 µM. For the same compound, the Drug metabolism (Acetylcholinesterase [4]) was 0 µM and the Drug metabolism (Butyrylcholinesterase [5]) was 0 µM.
`COc1cccc(C(=O)Oc2ccc(COC(=O)Nc3ccncc3N)cc2)c1` showed an IC50 (Acetylcholinesterase [2]) of 163 µM, an IC50 (Butyrylcholinesterase [3]) of 61.7 µM and a Drug metabolism (Acetylcholinesterase [4]) of 2 µM. For the same compound, the Drug metabolism (Butyrylcholinesterase [5]) was 0 µM.
`CC(C)C(=O)Oc1ccc(COC(=O)Nc2ccncc2N)cc1` showed an IC50 (Acetylcholinesterase [2]) of 8.5 µM, a Ki (Acetylcholinesterase [2]) of 3.9 µM and an IC50 (Butyrylcholinesterase [3]) of 122 µM. For the same compound, the Ki (Butyrylcholinesterase [3]) was 42 µM, the Drug metabolism (Acetylcholinesterase [4]) was 105 µM and the Drug metabolism (Butyrylcholinesterase [5]) was 82 µM. The t1/2 (Serum) was 1.9 min.
`CC(C)OC(=O)CCC(=O)Nc1ccncc1N` showed an IC50 (Acetylcholinesterase [2]) of 88.3 µM, a Ki (Acetylcholinesterase [2]) of 3.2 µM and an IC50 (Butyrylcholinesterase [3]) of 97.4 µM. It also gave a Ki (Butyrylcholinesterase [3]) of 62 µM, a Drug metabolism (Acetylcholinesterase [4]) of 3.4 µM and a Drug metabolism (Butyrylcholinesterase [5]) of 5.8 µM. For the same compound, the t1/2 (Serum) was 165 min.
`Nc1cnccc1NC(=O)OCc1ccc(OC(=O)c2ccccc2)cc1` showed an IC50 (Acetylcholinesterase [2]) of 167 µM, an IC50 (Butyrylcholinesterase [3]) of 392 µM and a Drug metabolism (Acetylcholinesterase [4]) of 1 µM. For the same compound, the Drug metabolism (Butyrylcholinesterase [5]) was 0 µM.
Compound `CCC(=O)Oc1ccc(COC(=O)Nc2ccncc2N)cc1` has an IC50 (Acetylcholinesterase [2]) of 5.2 µM, a Ki (Acetylcholinesterase [2]) of 5.7 µM and an IC50 (Butyrylcholinesterase [3]) of 129 µM. It also gave a Ki (Butyrylcholinesterase [3]) of 25 µM, a Drug metabolism (Acetylcholinesterase [4]) of 145 µM and a Drug metabolism (Butyrylcholinesterase [5]) of 82 µM. It also gave a t1/2 (Serum) of 1.2 min.
Compound `Nc1cnccc1NC(=O)C1CCCC1` has an IC50 (Acetylcholinesterase [2]) of over 500 µM, an IC50 (Butyrylcholinesterase [3]) of over 500 µM and a Drug metabolism (Acetylcholinesterase [4]) of 4 µM. For the same compound, the Drug metabolism (Butyrylcholinesterase [5]) was 8 µM.
With `CCCC(=O)Oc1ccc(COC(=O)Nc2ccncc2N)cc1` the IC50 (Acetylcholinesterase [2]) was 48.8 µM, the Ki (Acetylcholinesterase [2]) was 12.1 µM and the IC50 (Butyrylcholinesterase [3]) was 111 µM. The Ki (Butyrylcholinesterase [3]) was 14.4 µM, the Drug metabolism (Acetylcholinesterase [4]) was 10 µM and the Drug metabolism (Butyrylcholinesterase [5]) was 71 µM.
For `C#CC[n+]1ccc(N)c(N)c1`, the half-life [1] was 72 min.
In the case of `CC(C)C(=O)OCc1ccccc1COC(=O)Nc1ccncc1N`, the IC50 (Acetylcholinesterase [2]) is reported as 496 µM, the IC50 (Butyrylcholinesterase [3]) is reported as over 500 µM and the Drug metabolism (Acetylcholinesterase [4]) is reported as 29 µM. It also gave a Drug metabolism (Butyrylcholinesterase [5]) of 5 µM.
